For 1 molecule, Kd results are on record in ChEMBL document CHEMBL4414601 (J Med Chem, 2019).

The experiment in a line: Binding affinity to GSK3 in Plasmodium falciparum 3D7 blood stage extract incubated for 1 hr by kinobeads based pull down assay. The settings on record: read-out: Kd(app). The procedure, abridged: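 The free compound competed over six concentrations from 0.08 to 20 μM. Proteins were digested by a modified SP3 protocol, labelled with TMT 10-plex and quantified by LC-MS/MS. Apparent Kd was derived from IC50 corrected for bead depletion. Two independent experiments were run.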

Structures are written as SMILES. pKd: −log10 of the molar value.

Consider `Cc1cc(Nc2nccc(-c3sc(C4CCNCC4)nc3-c3ccc(F)cc3)n2)ccn1`, for which the negative-log Kd (pKd) is 7.05.

As usually defined, the pKd is the negative decadic logarithm of the Kd, by convention in mol/L.
